Assays:
[1] = test system: Trypanosoma brucei brucei; experiment: Antitrypanosomal activity against Trypanosoma brucei brucei TC 221 after 48 hrs by alamar blue assay; details: TC 221, 48 h
[2] = biological target: T1, Falcipain 2 (Plasmodium falciparum) (UniProt Q9N6S8); experiment: Inhibition of Plasmodium falciparum falcipain-2 at 30 uM after 10 to 15 min
T1 sequence (whole entry): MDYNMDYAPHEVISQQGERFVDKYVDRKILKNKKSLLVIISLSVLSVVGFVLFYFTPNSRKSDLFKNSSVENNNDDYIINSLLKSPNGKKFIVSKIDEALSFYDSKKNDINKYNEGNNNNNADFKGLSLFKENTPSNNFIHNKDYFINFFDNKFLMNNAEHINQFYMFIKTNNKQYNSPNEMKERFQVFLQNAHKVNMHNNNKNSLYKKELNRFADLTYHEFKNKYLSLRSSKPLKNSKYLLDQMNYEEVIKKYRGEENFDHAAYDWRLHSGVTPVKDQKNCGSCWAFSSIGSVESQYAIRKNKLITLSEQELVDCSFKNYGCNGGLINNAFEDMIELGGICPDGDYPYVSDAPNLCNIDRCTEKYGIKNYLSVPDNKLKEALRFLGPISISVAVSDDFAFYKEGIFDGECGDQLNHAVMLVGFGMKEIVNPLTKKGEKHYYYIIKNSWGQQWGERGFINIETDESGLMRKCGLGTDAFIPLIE
Outline: (§1)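 Single-concentration screen with Cbz-Phe-Arg-AMC at 40 µM (FP-2) or 10 µM (rhodesain). Hydrolysis product release read continuously over 10 min. DMSO served as negative control and E-64 as positive control. Inhibition expressed as percent versus DMSO.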

Falcipain 2 = biological target: T2, Falcipain 2 (Plasmodium falciparum, UniProt Q9N6S8); experiment: Inhibition of Plasmodium falciparum falcipain-2 after 10 to 15 min
T2 sequence (Q9N6S8 whole entry): T1 sequence (whole entry)
Outline: (§2)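 Recombinant enzymes, FP-2 expressed in E. coli. Run in 50 mM sodium acetate pH 5.5 with 10 mM DTT. Substrate Cbz-Phe-Arg-AMC at 40 µM for FP-2 and 10 µM for rhodesain. Fluorescence (ex 365/em 460) followed continuously for 10–15 min at room temperature. Kiapp taken from Dixon plots and corrected to Ki using Km 21.5 µM (FP-2) or 0.9 µM (rhodesain). Each assay run twice.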

Rhodesain = Rhodesain (Trypanosoma brucei rhodesiense, UniProt Q95PM0); experiment: Inhibition of Trypanosoma brucei rhodesiense rhodesain after 10 to 15 mins
Outline: as §2

Plasmodium falciparum = experiment: Antiplasmodial activity against Plasmodium falciparum FCBR infected in human RBC; format: functional, organism-based; details: FCBR/Columbia
[3] = biological target: Rhodesain (Trypanosoma brucei rhodesiense) (UniProt Q95PM0); experiment: Inhibition of Trypanosoma brucei rhodesiense rhodesain at 100 uM after 10 to 15 mins
Outline: as §1

Chain of Rhodesain (Q95PM0 whole entry): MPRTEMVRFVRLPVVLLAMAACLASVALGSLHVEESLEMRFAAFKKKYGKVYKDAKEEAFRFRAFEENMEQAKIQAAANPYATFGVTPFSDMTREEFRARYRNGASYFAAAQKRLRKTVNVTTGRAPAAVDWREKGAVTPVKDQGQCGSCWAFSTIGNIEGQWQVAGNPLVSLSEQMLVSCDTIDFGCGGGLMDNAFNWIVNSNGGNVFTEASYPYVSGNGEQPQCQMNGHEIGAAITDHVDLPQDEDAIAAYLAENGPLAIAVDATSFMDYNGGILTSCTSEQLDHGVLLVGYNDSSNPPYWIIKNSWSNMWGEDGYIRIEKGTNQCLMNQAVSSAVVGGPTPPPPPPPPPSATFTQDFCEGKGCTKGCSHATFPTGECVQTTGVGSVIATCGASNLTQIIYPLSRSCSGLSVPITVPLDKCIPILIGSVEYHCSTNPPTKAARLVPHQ
Chain of Rhodesain (Trypanosoma brucei rhodesiense) (Q95PM0 1-450): as the sequence (Q95PM0 whole entry) above

| SMILES | IC50 [1] | inhibition [2] | Ki (Falcipain 2) | Ki (Rhodesain) | IC50 (Plasmodium falciparum) | inhibition [3] |
| --- | --- | --- | --- | --- | --- | --- |
| NCCCC(N)(C(=O)O)C(F)F (configuration not stated) [EFLORNITHINE] | 22.9 µM |  |  |  |  |  |
| CC(C)(C)S[C@H]1OC(=O)C[C@@H]1NC(=O)CN1C(=O)[C@@H](COC(=O)Nc2ccc(Cl)cc2C(F)(F)F)N=C(c2ccccc2)c2ccccc21 | 14.2 µM | > 50% | 8.2 µM | 0.7 µM | 28.5 µM |  |
| O=C(CN1C(=O)[C@@H](COC(=O)Nc2ccc(Cl)cc2C(F)(F)F)N=C(c2ccccc2)c2ccccc21)N[C@H]1CC(=O)O[C@@H]1OCc1ccccc1 |  | > 50% | 8.9 µM | 0.8 µM | 49.5 µM |  |
| O=C(CN1C(=O)[C@@H](COC(=O)Nc2ccc(Cl)cc2C(F)(F)F)N=C(c2ccccc2)c2ccccc21)N[C@H]1CC(=O)OC1O (some centres not stated) |  |  | 4 µM |  | > 100 µM | 30% |
| CC(C)C[C@H](NC(=O)[C@H]1O[C@@H]1C(=O)O)C(=O)NCCCCN=C(N)N [E-64] |  |  | 40.3 µM |  | 9.3 µM |  |
| CC(C)(C)S[C@@H]1OC(=O)C[C@@H]1NC(=O)CN1C(=O)[C@@H](COC(=O)Nc2ccc(Cl)cc2C(F)(F)F)N=C(c2ccccc2)c2ccccc21 |  | < 30% |  |  |  |  |
| O=C(CN1C(=O)[C@@H](COC(=O)Nc2ccc(Cl)cc2C(F)(F)F)N=C(c2ccccc2)c2ccccc21)N[C@H]1CC(=O)O[C@H]1OCc1ccccc1 |  | < 30% |  |  |  |  |
